This note sets out measurements from ChEMBL document CHEMBL4251640, “Antimalarial naphthoquinones. Synthesis via click chemistry, in vitro activity, docking to PfDHODH and SAR of lapachol-based compounds” (Eur J Med Chem, 2018).

Data set [1] is described as follows: Cytotoxicity against human HepG2 cells assessed as reduction in cell viability after 24 hrs by MTT assay. Type of data set: cell-based. The gist of the method: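 HepG2 hepatoma cells kept at 37 °C, 5% CO2 in RPMI 1640 with 5% FBS, penicillin and streptomycin; trypsinized and plated in 96-well plates. Samples diluted in medium at 0.02% DMSO final, four serial concentrations; 24 h at 37 °C, then MTT (5 mg/ml in PBS) 90 min, formazan dissolved in DMSO, absorbance 570 nm. Duplicate; CC50 = concentration killing 50% of cells.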
For orientation: Tetrazolium assays rely on reduction of a dye to a coloured formazan, in cell work by metabolically active cells.

In data set [2] the test system is Plasmodium falciparum. Kind of data set: Antimalarial activity against chloroquine-resistant/mefloquine-sensitive Plasmodium falciparum W2 ring stage forms infected in human erythrocytes assessed as reduction in parasite growth after 48 hrs by parasite LDH release assay. The conditions noted are these: W2, 48 h. Type of data set: functional, organism-based. In short, it runs like this: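 Sorbitol-synchronized ring-stage parasites in human erythrocytes (culture kept at 37 °C, candle jar, RPMI with hypoxanthine, HEPES, 10% human plasma) plated at 2% parasitemia, 1% hematocrit with drugs diluted from DMSO stock. Incubated 48 h, frozen -20 °C 24 h, thawed. Lysate given Malstat plus NBT/PES for 1 h at 37 °C in the dark, A570 read. Triplicates. IC50 from sigmoidal dose-response fit versus drug-free controls.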
For orientation: LDH leaks from cells whose membrane has failed.

A short description of data set [3]: Selectivity index, CC50 for human HepG2 cells to IC50 for chloroquine-resistant/mefloquine-sensitive Plasmodium falciparum W2 ring stage forms. The conditions noted are these: read-out: Ratio CC50/IC50. Type of data set: toxicity. In short, it runs like this:
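HepG2 cytotoxicity: cells in RPMI 1640 with 5% FBS, trypsinized and plated. Compounds at 0.02% DMSO final, four serial-dilution concentrations, 24 h at 37 °C. MTT added for 90 min, formazan dissolved in DMSO, read at 570 nm. Duplicates. CC50 taken as the concentration killing 50% of cells. SI = CC50/IC50 against W2, with IC50 from the 48 h pLDH assay.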

Where only a bound is given, the exact number is not on record here.

As a reminder, the CC50 is the concentration at which the toxic effect on the cells reaches its halfway point. In general, IC50 refers to the point on the concentration scale where inhibition reaches its midpoint. Consider `COc1cc([N+](=O)[O-])ccc1-n1cc(COC2=C(CC=C(C)C)C(=O)c3ccccc3C2=O)nn1`, for which the CC50 at 24 h in data set [1] came out at 701 µM. Besides, the IC50 in data set [2] came out at 4.1 µM. Besides, the selectivity ratio in data set [3] was 171.

For `CC(C)=CCC1=C(OCc2cn(-c3ccccc3)nn2)C(=O)c2ccccc2C1=O`, the CC50 at 24 h in data set [1] turned out to be 100 µM. Besides, in data set [2], the IC50 is 19.1 µM. Besides, the selectivity ratio in data set [3] worked out at 5.2.

In the case of `CC(C)=CCC1=C(OCc2cn(-c3ccnc4cc(Cl)ccc34)nn2)C(=O)c2ccccc2C1=O`, the cytotoxic concentration (CC50) at 24 h in data set [1] is 1940 µM. The IC50 in data set [2] turned out to be 15.1 µM. For the same compound, the selectivity ratio in data set [3] is 129.

Turning to `COc1ccc(-n2cc(COC3=C(CC=C(C)C)C(=O)c4ccccc4C3=O)nn2)c([N+](=O)[O-])c1`, the half-maximal cytotoxic concentration (CC50) at 24 h in data set [1] turned out to be 532 µM. Further, in data set [2], the IC50 came to 8.2 µM. Also, the selectivity ratio in data set [3] amounted to 64.8.

`CC(C)=CCC1=C(OCc2cn(-c3cccc(F)c3)nn2)C(=O)c2ccccc2C1=O`: the CC50 at 24 h in data set [1] was 265 µM. Further, the IC50 in data set [2] was determined as 8.4 µM. For the same compound, the selectivity ratio in data set [3] came out at 31.5.

Regarding `CC(C)=CCC1=C(OCc2cn(Cc3ccccn3)nn2)C(=O)c2ccccc2C1=O`, the CC50 at 24 h in data set [1] came out at 658 µM. Moreover, the 50% inhibitory concentration (IC50) in data set [2] worked out at 8.7 µM. The selectivity ratio in data set [3] amounted to 75.6.

As to `CC(C)=CCC1=C(OCc2cn(C3C[C@@H](CO)O[C@H]3n3cc(C)c(=O)[nH]c3=O)nn2)C(=O)c2ccccc2C1=O` (stereo partly specified), the CC50 at 24 h in data set [1] is 60.7 µM. Also, the 50% inhibitory concentration (IC50) in data set [2] was 13.6 µM. Moreover, the selectivity ratio in data set [3] was 4.5.

Consider `CC(C)=CCC1=C(OCc2cn(-c3ccccc3C)nn2)C(=O)c2ccccc2C1=O`, for which the CC50 at 24 h in data set [1] stood at 256 µM. Moreover, the IC50 in data set [2] was 18.8 to 19.4 µM. In addition, the selectivity ratio in data set [3] worked out at 13.6.

On to `CC(C)=CCC1=C(OCc2cn(-c3ccc(Cl)cc3)nn2)C(=O)c2ccccc2C1=O`, for which the 50% cytotoxic concentration (CC50) at 24 h in data set [1] was found to be 1150 µM. The IC50 in data set [2] was 9.8 µM. For the same compound, in data set [3], the selectivity ratio worked out at 118.

Consider `CC(C)=CCC1=C(OCc2cn(C3CCNCC3)nn2)C(=O)c2ccccc2C1=O`, for which the CC50 at 24 h in data set [1] was determined as 570 µM. Besides, the half-inhibitory concentration (IC50) in data set [2] was determined as 4.6 µM. Also, the selectivity ratio in data set [3] was 124.

Take `CC(C)=CCC1=C(OCc2cn(-c3ccc([N+](=O)[O-])cc3)nn2)C(=O)c2ccccc2C1=O`: the CC50 at 24 h in data set [1] worked out at 540 µM. For the same compound, the IC50 in data set [2] amounted to 11.7 µM. Moreover, the selectivity ratio in data set [3] turned out to be 46.1.

For `C#CCOC1=C(CC=C(C)C)C(=O)c2ccccc2C1=O`, the cytotoxic concentration (CC50) at 24 h in data set [1] is 924 µM. Further, the IC50 in data set [2] turned out to be 8.2 µM. For the same compound, in data set [3], the selectivity ratio was 113.

On to `CC(C)=CCC1=C(OCc2cn(-c3ccc(S(N)(=O)=O)cc3)nn2)C(=O)c2ccccc2C1=O`, for which the cytotoxic concentration (CC50) at 24 h in data set [1] was found to be 483 µM. The IC50 in data set [2] was greater than 105 µM. The selectivity ratio in data set [3] was less than 4.6.

For the compound `CC(C)=CCC1=C(OCc2cn(Cc3ccccc3)nn2)C(=O)c2ccccc2C1=O`, the 50% cytotoxic concentration (CC50) at 24 h in data set [1] was 414 µM. In data set [2], the IC50 was found to be 7.8 µM. The selectivity ratio in data set [3] amounted to 53.

For the compound `COc1ccc(-n2cc(COC3=C(CC=C(C)C)C(=O)c4ccccc4C3=O)nn2)cc1`, in data set [1], the cytotoxic concentration (CC50) at 24 h is 200 µM. Besides, the 50% inhibitory concentration (IC50) in data set [2] worked out at 14.2 µM. In addition, the selectivity ratio in data set [3] came out at 14.1.

Turning to `CC(C)=CCC1=C(OCc2cn(-c3ccc(C#N)cc3)nn2)C(=O)c2ccccc2C1=O`, the CC50 at 24 h in data set [1] is 707 µM. The half-maximal inhibitory concentration (IC50) in data set [2] turned out to be 8.4 µM. For the same compound, the selectivity ratio in data set [3] stood at 84.2.

With `CC(C)=CCC1=C(OCc2cn(-c3cccnc3)nn2)C(=O)c2ccccc2C1=O`, in data set [1], the CC50 at 24 h came out at 1030 µM. For the same compound, the IC50 in data set [2] came out at 5.2 µM. Moreover, the selectivity ratio in data set [3] stood at 198.

`CC(C)=CCC1=C(OCc2cn(C3CCN(C(=O)OC(C)(C)C)CC3)nn2)C(=O)c2ccccc2C1=O`: in data set [1], the cytotoxic concentration (CC50) at 24 h was 136 µM. Besides, the 50% inhibitory concentration (IC50) in data set [2] was determined as 4 µM. Further, in data set [3], the selectivity ratio worked out at 34.

As for `O=C1C(O)=C([C@H]2CC[C@H](c3ccc(Cl)cc3)CC2)C(=O)c2ccccc21` [ATOVAQUONE], the CC50 at 24 h in data set [1] is greater than 40 µM. For the same compound, the half-maximal inhibitory concentration (IC50) in data set [2] came out at 0.00122 µM. Besides, in data set [3], the selectivity ratio was greater than 328.

Take `CCN(CC)CCCC(C)Nc1ccnc2cc(Cl)ccc12` (stereo unspecified) [CHLOROQUINE]: in data set [1], the CC50 at 24 h is 393 µM.

Take `CC(C)=CCC1=C(O)C(=O)c2ccccc2C1=O` [LAPACHOL]: in data set [1], the half-maximal cytotoxic concentration (CC50) at 24 h was greater than 4130 µM. For the same compound, in data set [2], the half-maximal inhibitory concentration (IC50) turned out to be 124 µM. Besides, in data set [3], the selectivity ratio was greater than 33.4.
